Results on 16 compounds are retold here after ChEMBL document CHEMBL1155338, “Antioxidant and antibacterial studies of arylazopyrazoles and arylhydrazonopyrazolones containing coumarin moiety” (2009).

Active and inactive are the calls of the source. No cut-off for these calls is given here.

Assay type in all cases: functional
One test relates to Staphylococcus aureus. As to the kind of experiment: Antimicrobial activity against Staphylococcus aureus NCIM 5021 after 24 hrs by disk diffusion method. An outline of the steps:
(§1)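 Disc diffusion on nutrient agar. Plates were swabbed evenly with a standard inoculum ([…] c.f.u./ml, 0.5 McFarland). 6.25 mm filter-paper discs were dry-heat sterilized (140 °C, 1 h), soaked in test compound at 250 mcg/disc, and placed on the agar. Solvent, growth and ciprofloxacin controls were included. Plates were incubated inverted 24 h at 37 °C and inhibition zones measured.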
For orientation: In agar diffusion tests the substance spreads into inoculated agar from a disc or well.

Test [1] has as its system Radical scavenging activity. As to the kind of experiment: Antioxidant activity assessed as DPPH radical scavenging after 30 mins. Further details: concentration or dose not given beside the values. Put shortly: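 Compound in methanol mixed 1:1 with methanolic DPPH, both 0.2 mM stocks, giving 0.1 mM each final. Shaken, left 30 min, then A517 read. % scavenging = [(Ab + As) − Am]/Ab × 100, where Ab is DPPH alone, As is compound alone and Am is the mixture. Ascorbic acid reference. Three replicates, averaged.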
For orientation: Loss of DPPH colour is used to gauge radical scavenging.

Another test deals with Bacillus subtilis. As to the kind of experiment: Antimicrobial activity against Bacillus subtilis NCIM 2010 after 24 hrs by disk diffusion method. An outline of the steps: as §1

For `CC1=NN(C(=O)COc2ccc3c(C)cc(=O)oc3c2)C(=O)/C1=N/Nc1ccccc1C(=O)O`, the “inhibition zone (IZ)” value in the test on Staphylococcus aureus is recorded as 12.3 mm; with Bacillus subtilis, 26.7 mm. Also, in test [1], the Activity was determined as 20%.

On to `Cc1nn(C(=O)COc2ccc3c(C)cc(=O)oc3c2)c(C)c1/N=N/c1ccc(Cl)cc1`, for which the “inhibition zone (IZ)” value with Staphylococcus aureus and in the test on Bacillus subtilis was “inactive” throughout. Further, the Activity in test [1] came out at 32%.

For the compound `CC1=NN(C(=O)COc2ccc3c(C)cc(=O)oc3c2)C(=O)/C1=N/Nc1ccc(Br)cc1`, the “inhibition zone (IZ)” value with Staphylococcus aureus is given as 13.7 mm; in the test on Bacillus subtilis it was 14 mm. Moreover, the result in test [1] was inactive.

As for `CC1=NN(C(=O)COc2ccc3c(C)cc(=O)oc3c2)C(=O)/C1=N/Nc1ccc(C(=O)O)cc1`, the “inhibition zone (IZ)” value in the test on Staphylococcus aureus and in the test on Bacillus subtilis was “inactive” in each case. For the same compound, the outcome in test [1] was inactive.

Turning to `CC1=NN(C(=O)COc2ccc3c(C)cc(=O)oc3c2)C(=O)/C1=N/Nc1cccc([N+](=O)[O-])c1`, the “inhibition zone (IZ)” value in the test on Staphylococcus aureus and in the test with Bacillus subtilis was “inactive” throughout. The Activity in test [1] worked out at 69%.

As to `Cc1nn(C(=O)COc2ccc3c(C)cc(=O)oc3c2)c(C)c1/N=N/c1ccc(C(=O)O)cc1`, the “inhibition zone (IZ)” value with Staphylococcus aureus and in the test on Bacillus subtilis was “inactive” each time. The Activity in test [1] is 32%.

As to `Cc1nn(C(=O)COc2ccc3c(C)cc(=O)oc3c2)c(C)c1/N=N/c1ccc([N+](=O)[O-])cc1`, the “inhibition zone (IZ)” value with Staphylococcus aureus and in the test with Bacillus subtilis was “inactive” each time. The Activity in test [1] worked out at 32%.

On to `O=C1O[C@H]([C@@H](O)CO)C(O)=C1O`, for which the “inhibition zone (IZ)” value in the test with Staphylococcus aureus and in the test on Bacillus subtilis was “inactive” throughout. Besides, the Activity in test [1] was 96%.

Regarding `O=C(O)c1cn(C2CC2)c2cc(N3CCNCC3)c(F)cc2c1=O` [CIPROFLOXACIN], the “inhibition zone (IZ)” value in the test on Staphylococcus aureus is listed as 30 mm; with Bacillus subtilis, 33.7 mm. Further, the result in test [1] was inactive.

Turning to `Cc1nn(C(=O)COc2ccc3c(C)cc(=O)oc3c2)c(C)c1/N=N/c1ccccc1C(=O)O`, in the test with Staphylococcus aureus, the “inhibition zone (IZ)” value is “inactive”. The Activity in test [1] stood at 28%. Also, the “inhibition zone (IZ)” value in the test with Bacillus subtilis came to 16.7 mm.

As for `CC1=NN(C(=O)COc2ccc3c(C)cc(=O)oc3c2)C(=O)/C1=N/Nc1ccc(C)cc1C`, the “inhibition zone (IZ)” value with Staphylococcus aureus and in the test on Bacillus subtilis was “inactive” in each case. The Activity in test [1] amounted to 57%.

Take `Cc1ccc(/N=N/c2c(C)nn(C(=O)COc3ccc4c(C)cc(=O)oc4c3)c2C)c(C)c1`: the “inhibition zone (IZ)” value with Staphylococcus aureus and with Bacillus subtilis was “inactive” in each case. In test [1], the Activity was found to be 24%.

As for `Cc1nn(C(=O)COc2ccc3c(C)cc(=O)oc3c2)c(C)c1/N=N/c1cccc([N+](=O)[O-])c1`, the “inhibition zone (IZ)” value in the test on Staphylococcus aureus and in the test on Bacillus subtilis was “inactive” in each case. In addition, the Activity in test [1] worked out at 38%.

Take `CC1=NN(C(=O)COc2ccc3c(C)cc(=O)oc3c2)C(=O)/C1=N/Nc1ccc(Cl)cc1`: the “inhibition zone (IZ)” value in the test with Staphylococcus aureus is recorded as 11.3 mm; with Bacillus subtilis, 24.3 mm. Moreover, the Activity in test [1] is 53%.

For `Cc1nn(C(=O)COc2ccc3c(C)cc(=O)oc3c2)c(C)c1/N=N/c1ccc(Br)cc1`, the “inhibition zone (IZ)” value in the test with Staphylococcus aureus is recorded as 12.7 mm; in the test on Bacillus subtilis it was 27 mm. Moreover, the Activity in test [1] was determined as 55%.

As for `CC1=NN(C(=O)COc2ccc3c(C)cc(=O)oc3c2)C(=O)/C1=N/Nc1ccc([N+](=O)[O-])cc1`, the “inhibition zone (IZ)” value with Staphylococcus aureus and with Bacillus subtilis was “inactive” throughout. Further, the Activity in test [1] stood at 31%.
